According to ChEMBL document CHEMBL1629705, “PSI-7851, a pronucleotide of beta-D-2'-deoxy-2'-fluoro-2'-C-methyluridine monophosphate, is a potent and pan-genotype inhibitor of hepatitis C virus replication” (Antimicrob Agents Chemother, 2010):
The source made the active and inactive calls. The rule behind the calls is not given here.

Assays:
HepG2 [1] = test: Mitochondrial toxicity in human HepG2 cells assessed as effect on mitochondrial cytochrome c oxidase subunit 2 gene level up to 100 uM after 14 days by real-time PCR assay; assay type: cell-based; details: hepg2, 336 h
Outline: (§1)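 HepG2 or CEM cells incubated 14 days with compound up to 100 μM, ddC as control. Medium and compound replenished on days 7 and 11. Mitochondrial COXII gene and nuclear rDNA measured by multiplex quantitative RT-PCR.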

Hepatitis C virus [2] = test: Antiviral activity against Hepatitis C virus harboring wild-type NS5B infected in human lunet cells by luciferase-based replicon assay; assay type: functional, Hepacivirus hominis
Outline: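 ET-lunet cells with the ET genotype 1b replicon, wild-type or S96T/N142T (ET replicon with these mutations electroporated into Lunet cells, selected in 0.2 mg/ml G418). 3,000 cells/well, 4 days with serially diluted compound. Firefly luciferase luminescence read-out; EC90 from dose–response.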

[3] = Cytotoxicity against human HepG2 cells assessed as inhibition of mitochondrial DNA synthesis; assay type: cell-based; outline: as §1
[4] = Cytotoxicity against human HepG2 cells assessed as effect on cellular GAPDH RNA level after 8 days by quantitative real-time PCR; assay type: cell-based
[5] = Cytotoxicity against human erythroid progenitor cells after 14 to 16 days by colony formation assay; assay type: cell-based
Outline: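 Normal human bone marrow erythroid and myeloid progenitors, 2 × 10^4 cells per culture in methylcellulose with rh-SCF 50 ng/ml, rh-IL-3 10 ng/ml, rh-GM-CSF 10 ng/ml and rh-EPO 3 U/ml. Compound up to 50 μM, DMSO control 0.1%, 14–16 days.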

[6] = biological target: DNA-directed RNA polymerase II subunit RPB1 (Homo sapiens, UniProt P24928); test: Inhibition of human RNA polymerase at 2 uM
HepG2 [7] = test: Cytotoxicity against human HepG2 cells assessed as effect on ribosome RNA gene level at up to 100 uM after 14 days by quantitative real-time PCR assay; assay type: cell-based; details: hepg2, 336 h; outline: as §1
Hepatitis C virus [8] = test: Antiviral activity against Hepatitis C virus assessed as clearance of HCV from replicon cells at 1 uM; assay type: functional, organism-based; details: Hepacivirus hominis
Outline: (§2)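 ET-lunet replicon cells, 1 × 10^5/well, no G418, with compound at 0.1, 1 or 2 μM (final DMSO 0.5%). Passaged 1:3 or 1:4 every 3–4 days for 3 weeks with fresh compound, then 3 more weeks with 0.25 mg/ml G418 and no inhibitor. HCV RNA by RT-PCR normalized to rRNA (ΔΔCt vs DMSO) at each passage. Crystal violet colony staining at 6 weeks.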

Hepatitis C virus [9] = test: Antiviral activity against Hepatitis C virus assessed as inhibition of viral rebound at 2 uM after 3 weeks in presence of G418; assay type: functional, organism-based; details: Hepacivirus hominis; outline: as §2
Hepatitis C virus [10] = test: Antiviral activity against Hepatitis C virus assessed as log reduction in viral RNA at 2 uM after 3 weeks; assay type: functional, Hepacivirus hominis
Outline: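 ET-lunet replicon cells seeded at 1 × 10^5/well without G418, treated at 0.1, 1 or 2 μM (final DMSO 0.5%). Passaged 1:3–1:4 every 3–4 days for 3 weeks with fresh compound. Then compound withdrawn and cells grown 3 more weeks in 0.25 mg/ml G418. HCV RNA by RT-PCR (ΔΔCt vs rRNA and DMSO controls, log change). Colonies fixed in formaldehyde and stained with crystal violet at 6 weeks.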

Hepatitis C virus [11] = test: Antiviral activity against Hepatitis C virus genotype 1b harboring Ntat protein assessed as viral RNA level by quantitative real-time PCR; assay type: functional, organism-based, Hepacivirus hominis
[12] = Cytotoxicity against human CEM cells assessed as effect on cellular GAPDH RNA level after 8 days by quantitative real-time PCR; assay type: cell-based; details: CEM (CCRF-CEM) cells
Hepatitis C virus [13] = test: Inhibition of Hepatitis C virus Con1 recombinant NS5B polymerase after 30 mins by phosphor imaging; set-up: species or system Hepacivirus hominis; details: Con1, 0.5 h
Outline: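 C-terminal Δ21-truncated NS5B: 1b Con1 and 2a JFH-1 expressed in E. coli; 3a and 4a cloned from patient serum. Mix: 1 μM each NTP, [α-32P]UTP, 20 ng/μl genotype 1b(−) IRES RNA template, 40 ng/μl enzyme, 1 mM MgCl2, 0.75 mM MnCl2, 2 mM DTT, 50 mM HEPES pH 7.5. Run at 27°C: 30 min (1b, 2a) or 3 h (3a, 4a). EDTA quench, products on membrane read by phosphorimager. Duplicates; IC50 calculated.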

CC(C)OC(=O)[C@H](C)NP(=O)(OC[C@H]1O[C@@H](n2ccc(=O)[nH]c2=O)[C@](C)(F)[C@@H]1O)Oc1ccccc1 (some centres undefined)
Activity (HepG2 [1]): Non-toxic
EC90 (Hepatitis C virus [2]): 520 nM
CC90 [3]: < 3000 nM
CC50 at 192 h [4]: > 100 µM
CC50 [5]: > 50 µM
fold change (FC) [6]: 5
Activity (HepG2 [7]): Non-toxic
Activity (Hepatitis C virus [8]): Active
inhibition (Hepatitis C virus [9]): Active
FC (Hepatitis C virus [10]): >5
EC50 (Hepatitis C virus [11]): 93 nM
EC90 (Hepatitis C virus [11]): 750 nM
CC50 at 192 h [12]: > 100 µM

C[C@@]1(F)[C@H](O)[C@@H](COP(=O)(O)OP(=O)(O)OP(=O)(O)O)O[C@H]1n1ccc(=O)[nH]c1=O [GS-461203]
IC50 (Hepatitis C virus [13]): 1600 nM
